17 compounds from ChEMBL document CHEMBL3425458, “Design, synthesis and antitumor activity of triterpenoid pyrazine derivatives from 23-hydroxybetulinic acid” (Eur J Med Chem, 2015) can be followed below.

The subject of data set [1] is H22. As to the kind of experiment: In vivo antitumor activity […] cells xenografted in mouse assessed as tumor growth inhibitory ratio at 30 mg/kg, ip administered after 7 days of tumor transplantation measured at 25th day after tumor inoculation. The class given is functional. The conditions noted are these: 168 h, route intraperitoneal. The gist of the method: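 Mice bearing H22 liver cancer, 10 per group. Test article at 30 mg/kg ip. Vehicle 0.5 mL/mouse iv. Cyclophosphamide 30 mg/kg iv as positive control. Tumor weight recorded to give tumor inhibitory ratio.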
For orientation: A xenograft is tissue or cells of one species grown in another, often human tumour cells in immunodeficient mice.

Data set [2] has as its system B16. The data set is described as follows: In vivo antitumor activity against mouse B16 cells xenografted in mouse assessed as tumor growth inhibitory ratio at 30 mg/kg, ip administered after 7 days of tumor transplantation measured at 25th day after tumor inoculation. The class given is functional. The conditions noted are these: 168 h, route intraperitoneal.
Data set [3] has as its system Mus musculus. The data set is described as follows: Toxicity against mouse xenografted […] cells assessed as body weight at 30 mg/kg, ip administered after 7 days of tumor transplantation (reference value: 18.1 to 18.6 gms). Further details: dose 30 mg/kg, route intraperitoneal. The class given is organism-based. The settings on record: in vivo, 168 h. The gist of the method: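 H22 liver cancer-bearing mice, 10 per group at start and end. Test article given ip at 30 mg/kg, with a vehicle group (0.5 mL/mouse, iv). Body weight was recorded at start and at end, alongside tumor weight.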

Data set [4] relates to Mus musculus. The data set is described as follows: Toxicity against mouse xenografted with mouse B16 cells assessed as body weight at 30 mg/kg, ip administered after 7 days of tumor transplantation (reference value: 18.2 to 18.3 gms). The class given is organism-based. Further details: dose 30 mg/kg, route intraperitoneal. The settings on record: in vivo, 168 h.
Data set [5] can be described thus: Antiproliferative activity against human HL60 cells assessed as growth inhibition after 72 hrs by MTT assay. The class given is functional, cell-based. The settings on record: HL-60, 72 h. The method in brief:
(§1)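 Values are mean ± S.D. from three different experiments, each performed in triplicate.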
(Formazan colour is commonly taken as a measure of viable cells.)

Data set [6] is described as follows: Antiproliferative activity against human Bel7402 cells assessed as growth inhibition after 72 hrs by MTT assay. The format is functional, cell-based. The settings on record: Bel-7402, 72 h. The method in brief:
(§2)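 IC50 is the concentration inhibiting 50% cell growth. Values are mean ± S.D. from three different experiments, each performed in triplicate.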

Data set [7] can be described thus: Antiproliferative activity against human SF763 cells assessed as growth inhibition after 72 hrs by MTT assay. The class given is functional, cell-based. The conditions noted are these: SF763, 72 h. The gist of the method: as §1
Data set [8] deals with HeLa. As to the kind of experiment: Antiproliferative activity against human HeLa cells assessed as growth inhibition after 72 hrs by MTT assay. The class given is functional, cell-based. The gist of the method: as §2
Data set [9] has as its system B16. As to the kind of experiment: Antiproliferative activity against mouse B16 cells assessed as growth inhibition after 72 hrs by MTT assay. The settings on record: B16, 72 h. The format is functional, cell-based. The method in brief: as §2

pIC50: −log10 of the molar value.

For `C=C(C)[C@@H]1CC[C@]2(C(=O)O)CC[C@]3(C)[C@H](CC[C@@H]4[C@@]5(C)CC[C@H](O)[C@@](C)(CO)[C@@H]5CC[C@]43C)[C@@H]12`, the inhibition in vivo at 30 mg/kg in data set [1] worked out at 27.8%; in data set [2] it was 32.4%. In addition, the Activity in data set [3] came to 26.1 g; in data set [4], 26.7 g.
With `C=C(C)[C@@H]1CC[C@]2(C(=O)OCc3ccccc3)CC[C@]3(C)[C@H](CC[C@@H]4[C@@]5(C)Cc6nccnc6[C@@](C)(CO)[C@@H]5CC[C@]43C)[C@@H]12`, the pIC50 in [5] was 4.72; in data set [6], 5.00; in data set [7], 5.02; in [8], 4.89; in [9] it was 5.07.
In the same order, the values of `C=C(C)[C@@H]1CC[C@]2(C(=O)O)CC[C@]3(C)[C@H](CC[C@@H]4[C@@]5(C)Cc6nccnc6[C@@](C)(COC(C)=O)[C@@H]5CC[C@]43C)[C@@H]12` are 4.69, 4.77, 4.96, 4.84 and 5.00.
Take `C=C(C)[C@@H]1CC[C@]2(C(=O)O)CC[C@]3(C)[C@H](CC[C@@H]4[C@@]5(C)Cc6nccnc6[C@@](C)(CO)[C@@H]5CC[C@]43C)[C@@H]12`: the pIC50 in data set [5] is 4.62; in [6] it was 4.72; in data set [7], 4.81; in data set [8], 4.71; in data set [9], 4.83.
Taken in the same sequence, the figures for `C=C(C)[C@@H]1CC[C@]2(C(=O)OCC)CC[C@]3(C)[C@H](CC[C@@H]4[C@@]5(C)Cc6nccnc6[C@@](C)(CO)[C@@H]5CC[C@]43C)[C@@H]12` were 4.65, 4.83, 5.00, 4.82 and 5.00.
Taken in the same sequence, the figures for `C=C(C)[C@@H]1CC[C@]2(C(=O)OCCO)CC[C@]3(C)[C@H](CC[C@@H]4[C@@]5(C)Cc6nccnc6[C@@](C)(CO)[C@@H]5CC[C@]43C)[C@@H]12` were 4.63, 4.76, 4.87, 4.68 and 4.88.
In the same order, the values of `C=CCOC(=O)[C@]12CC[C@@H](C(=C)C)[C@@H]1[C@H]1CC[C@@H]3[C@@]4(C)Cc5nccnc5[C@@](C)(CO)[C@@H]4CC[C@@]3(C)[C@]1(C)CC2` are 4.72, 4.93, 5.06, 4.96 and 5.05.
With `C=C(C)[C@@H]1CC[C@]2(C(=O)OCC(=O)OCC)CC[C@]3(C)[C@H](CC[C@@H]4[C@@]5(C)Cc6nccnc6[C@@](C)(CO)[C@@H]5CC[C@]43C)[C@@H]12`, the negative-log IC50 (pIC50) in [5] is 4.63; in [6], 4.77; in data set [7] it was 4.88; in data set [8], 4.77; in data set [9], 4.95.
Regarding `C=C(C)[C@@H]1CC[C@]2(C(=O)OCc3ccc(-c4ccccc4C#N)cc3)CC[C@]3(C)[C@H](CC[C@@H]4[C@@]5(C)Cc6nccnc6[C@@](C)(CO)[C@@H]5CC[C@]43C)[C@@H]12`, the pIC50 is 4.93 in data set [5]; 5.03 in data set [6]; 5.25 in data set [7]; 5.03 in data set [8]; 5.15 in data set [9].
Turning to `C=C(C)[C@@H]1CC[C@]2(C(=O)O[C@@H]3O[C@H](CO)[C@@H](O)[C@H](O)[C@H]3O)CC[C@]3(C)[C@H](CC[C@@H]4[C@@]5(C)Cc6nccnc6[C@@](C)(CO)[C@@H]5CC[C@]43C)[C@@H]12`, the pIC50 in [5] was 4.68; in [6] it was 4.75; in data set [7], 4.96; in data set [8], 4.80; in [9], 4.89.
In the same order, the values of `C=C(C)[C@@H]1CC[C@]2(C(=O)OCC(=O)O)CC[C@]3(C)[C@H](CC[C@@H]4[C@@]5(C)Cc6nccnc6[C@@](C)(CO)[C@@H]5CC[C@]43C)[C@@H]12` are 4.71, 4.88, 5.05, 5.00 and 5.03.
As to `C=C(C)[C@@H]1CC[C@]2(C(=O)NCC(=O)OC)CC[C@]3(C)[C@H](CC[C@@H]4[C@@]5(C)Cc6nccnc6[C@@](C)(COC(C)=O)[C@@H]5CC[C@]43C)[C@@H]12`, the negative logarithm of the IC50 (pIC50) was 4.83 in data set [5]; 4.96 in data set [6]; 5.03 in data set [7]; 4.96 in data set [8]; 5.09 in data set [9].
On to `C=C(C)[C@@H]1CC[C@]2(C(=O)OCCO)CC[C@]3(C)[C@H](CC[C@@H]4[C@@]5(C)Cc6nccnc6[C@@](C)(COC(C)=O)[C@@H]5CC[C@]43C)[C@@H]12`, for which the pIC50 in [5] is 4.65; in data set [6] it was 4.80; in data set [7], 4.89; in data set [8], 4.76; in data set [9], 4.92.
Taken in the same sequence, the figures for `C=C(C)[C@@H]1CC[C@]2(C(=O)Oc3ccc(C#N)cc3)CC[C@]3(C)[C@H](CC[C@@H]4[C@@]5(C)Cc6nccnc6[C@@](C)(COC(C)=O)[C@@H]5CC[C@]43C)[C@@H]12` were 4.99, 5.09, 5.24, 5.10 and 5.22.
As to `O=P1(N(CCCl)CCCl)NCCCO1` (centres undefined) [CYCLOPHOSPHAMIDE ANHYDROUS], the inhibition in vivo at 30 mg/kg in [1] was 53.7%. The Activity in data set [3] was found to be 25.7 g.
As to `COc1cccc2c1C(=O)c1c(O)c3c(c(O)c1C2=O)C[C@@](O)(C(=O)CO)C[C@@H]3O[C@H]1C[C@H](N)[C@H](O)[C@H](C)O1` [DOXORUBICIN], the negative logarithm of the IC50 (pIC50) in [6] was 6.66.
In the case of `O=c1[nH]cc(F)c(=O)[nH]1` [FLUOROURACIL], in data set [2], the inhibition in vivo at 30 mg/kg worked out at 70.3%. The Activity in [4] was determined as 26.2 g.

The inhibition in vivo is the share of the control response that was lost under treatment. Broadly, the pIC50 is the IC50 on a negative log10 scale, so that one unit is a factor of ten.
